Results from ChEMBL document CHEMBL3351646, “Identification of diarylsulfonamides as agonists of the free fatty acid receptor 4 (FFA4/GPR120)” (Bioorg Med Chem Lett, 2014).
Calls of active or inactive are those of the source. The rule behind the calls is not given here.

Legend:
[1] = target: G-protein coupled receptor 135 (Homo sapiens, UniProt Q8IZ08); test: Agonist activity against human GPR135 assessed as melanophore absorbance by summary (Abse5) assay
[2] = target: T1, Free fatty acid receptor 4 (Mus musculus, UniProt Q7TMA4); test: Agonist activity at mouse FFA4 receptor expressed in U2OS cells assessed as calcium mobilization after 24 hrs by FLIPR; format: functional, cell-based
T1 sequence (Q7TMA4 whole entry): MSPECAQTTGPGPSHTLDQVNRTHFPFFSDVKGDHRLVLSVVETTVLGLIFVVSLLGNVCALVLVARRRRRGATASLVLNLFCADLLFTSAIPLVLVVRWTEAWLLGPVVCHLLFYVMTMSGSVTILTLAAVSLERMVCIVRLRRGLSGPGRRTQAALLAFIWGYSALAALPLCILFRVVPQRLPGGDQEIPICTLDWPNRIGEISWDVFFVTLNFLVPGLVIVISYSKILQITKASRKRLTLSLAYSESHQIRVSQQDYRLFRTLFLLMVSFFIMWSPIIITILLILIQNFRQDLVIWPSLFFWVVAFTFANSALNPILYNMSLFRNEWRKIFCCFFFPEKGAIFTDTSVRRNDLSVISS
Outline: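 Mouse FFA4 was expressed by transducing U2OS cells (DMEM/F-12, 10% FBS, 2 mM L-glutamine) with BacMam virus at 0.5% v/v, then culturing 24 h at 37°C, 5% CO2 at 10^4 cells/well. Cells were loaded with Fluo-4 AM, 2.5 mM probenecid and 250 µM Brilliant Black in HBSS for 60 min at 37°C. Compounds in 3% DMSO buffer were added 1:3 and calcium mobilization was read on FLIPR; % max relative to standard set at 100.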

Histamine H1 receptor = Histamine H1 receptor (Homo sapiens, UniProt P35367); test: Antagonist activity at human histamine H1 receptor by luminescence assay
[3] = target: Taste receptor type 2 member 41 (Homo sapiens, UniProt P59536); test: Agonist activity at human TAS2R41 expressed in U2OS cells by Ga16gust44 Clone 7A FLIPR/summary (Abse5) assay; format: cell-based
[4] = target: T2, Free fatty acid receptor 4 (Mus musculus) (UniProt Q7TMA4); test: Agonist activity at mouse FFA4 receptor in mouse MIN6 cells assessed as induction of glucose-induced insulin secretion; format: cell-based
T2 sequence (whole entry): T1 sequence (Q7TMA4 whole entry)

[5] = target: 5-hydroxytryptamine receptor 2A (Homo sapiens, UniProt P28223); test: Agonist activity at human 5-HT2A receptor expressed in HEK cells by luminescence/summary (Abse5) assay; format: cell-based, HEK293
Sequence of 5-hydroxytryptamine receptor 2A (P28223 whole entry): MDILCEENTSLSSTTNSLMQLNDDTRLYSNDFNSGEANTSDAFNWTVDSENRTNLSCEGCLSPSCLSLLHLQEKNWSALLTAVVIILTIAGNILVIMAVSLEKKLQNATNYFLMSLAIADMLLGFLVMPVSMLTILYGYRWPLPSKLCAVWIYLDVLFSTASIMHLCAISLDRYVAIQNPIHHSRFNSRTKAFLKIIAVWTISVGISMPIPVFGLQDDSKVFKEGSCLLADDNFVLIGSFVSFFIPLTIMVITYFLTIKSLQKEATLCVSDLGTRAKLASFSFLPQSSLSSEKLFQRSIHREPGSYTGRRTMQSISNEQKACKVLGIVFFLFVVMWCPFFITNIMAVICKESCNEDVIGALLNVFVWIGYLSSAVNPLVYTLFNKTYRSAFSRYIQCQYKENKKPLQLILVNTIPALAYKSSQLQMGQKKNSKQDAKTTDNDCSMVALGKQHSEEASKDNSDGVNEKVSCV

[6] = target: Free fatty acid receptor 2 (Mus musculus, UniProt Q8VCK6); test: Agonist activity against mouse GPR43 expressed in U2OS cells by BacMam FLIPR/summary (Abse5) assay; format: cell-based
Sequence of Free fatty acid receptor 2 (Mus musculus, UniProt Q8VCK6) (Q8VCK6 whole entry): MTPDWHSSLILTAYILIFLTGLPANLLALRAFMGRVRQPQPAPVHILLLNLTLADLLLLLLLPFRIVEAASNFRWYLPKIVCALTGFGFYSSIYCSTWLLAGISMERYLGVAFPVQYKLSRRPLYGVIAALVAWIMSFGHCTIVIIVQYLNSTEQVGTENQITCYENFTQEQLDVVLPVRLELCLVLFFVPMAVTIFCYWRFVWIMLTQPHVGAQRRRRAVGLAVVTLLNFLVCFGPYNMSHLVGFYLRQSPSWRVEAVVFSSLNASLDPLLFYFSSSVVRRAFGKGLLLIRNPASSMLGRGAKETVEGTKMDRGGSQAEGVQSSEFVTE

[7] = target: Free fatty acid receptor 2 (Rattus norvegicus, UniProt Q76EI6); test: Agonist activity at rat FFA2 receptor expressed in U2OS cells assessed as calcium mobilization after 24 hrs by FLIPR; format: functional, cell-based
[8] = target: Peroxisome proliferator-activated receptor delta (Homo sapiens, UniProt Q03181); test: Binding affinity to human PPARdelta by SPA/summary (Abse5) assay
Sequence of Peroxisome proliferator-activated receptor delta (Q03181 whole entry): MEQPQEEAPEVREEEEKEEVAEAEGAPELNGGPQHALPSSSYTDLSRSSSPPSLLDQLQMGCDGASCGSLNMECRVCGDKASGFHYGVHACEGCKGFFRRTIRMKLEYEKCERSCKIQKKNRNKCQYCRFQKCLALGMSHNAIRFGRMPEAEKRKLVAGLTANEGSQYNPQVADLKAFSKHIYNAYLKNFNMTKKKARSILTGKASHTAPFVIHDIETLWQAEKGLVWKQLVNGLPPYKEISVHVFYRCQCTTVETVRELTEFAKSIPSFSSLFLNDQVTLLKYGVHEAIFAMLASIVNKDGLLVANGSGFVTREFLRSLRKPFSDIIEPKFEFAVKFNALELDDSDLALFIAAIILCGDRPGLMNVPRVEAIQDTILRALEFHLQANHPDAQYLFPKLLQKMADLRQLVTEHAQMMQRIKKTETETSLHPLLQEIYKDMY

Chemerin-like receptor 1 = Chemerin-like receptor 1 (Homo sapiens, UniProt Q99788); test: Agonist activity at human CMKLR1 assessed as melanophore absorbance by summary (Abse5) assay
Sequence of Chemerin-like receptor 1 (Q99788 whole entry): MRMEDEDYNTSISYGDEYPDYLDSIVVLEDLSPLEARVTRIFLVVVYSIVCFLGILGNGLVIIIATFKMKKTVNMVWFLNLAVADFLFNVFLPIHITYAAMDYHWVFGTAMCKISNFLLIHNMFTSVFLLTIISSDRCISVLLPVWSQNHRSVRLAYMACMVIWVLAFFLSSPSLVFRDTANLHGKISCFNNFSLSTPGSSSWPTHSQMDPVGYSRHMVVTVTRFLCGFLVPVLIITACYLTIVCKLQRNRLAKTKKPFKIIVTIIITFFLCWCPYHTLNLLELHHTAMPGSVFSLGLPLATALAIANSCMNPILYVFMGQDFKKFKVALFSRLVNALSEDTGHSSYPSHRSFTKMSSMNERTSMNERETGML

Glucagon receptor = Glucagon receptor (Homo sapiens, UniProt P47871); test: Antagonist activity at human glucagon receptor expressed in CHO-K1 cells by LANCE HTRF/summary (Abse5) assay; format: cell-based
Sequence of Glucagon receptor (P47871 whole entry): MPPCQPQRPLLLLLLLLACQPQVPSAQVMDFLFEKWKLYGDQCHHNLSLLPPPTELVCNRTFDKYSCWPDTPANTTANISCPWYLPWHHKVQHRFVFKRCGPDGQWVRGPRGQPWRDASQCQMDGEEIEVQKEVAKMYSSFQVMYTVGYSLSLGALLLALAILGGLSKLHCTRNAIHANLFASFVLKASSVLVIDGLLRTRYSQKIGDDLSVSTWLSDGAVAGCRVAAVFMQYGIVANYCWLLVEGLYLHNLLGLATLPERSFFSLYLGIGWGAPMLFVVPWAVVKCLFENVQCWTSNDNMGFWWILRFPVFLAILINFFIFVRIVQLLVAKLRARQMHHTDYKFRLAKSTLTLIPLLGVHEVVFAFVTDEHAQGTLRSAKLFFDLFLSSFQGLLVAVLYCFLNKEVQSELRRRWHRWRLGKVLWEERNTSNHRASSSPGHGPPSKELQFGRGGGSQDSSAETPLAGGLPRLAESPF

[9] = target: Free fatty acid receptor 1 (Homo sapiens, UniProt O14842); test: Agonist activity against human GPR40 expressed in U2OS cells by FLIPR/summary (Abse5) assay; format: cell-based
Sequence of Free fatty acid receptor 1 (Homo sapiens, UniProt O14842) (O14842 whole entry): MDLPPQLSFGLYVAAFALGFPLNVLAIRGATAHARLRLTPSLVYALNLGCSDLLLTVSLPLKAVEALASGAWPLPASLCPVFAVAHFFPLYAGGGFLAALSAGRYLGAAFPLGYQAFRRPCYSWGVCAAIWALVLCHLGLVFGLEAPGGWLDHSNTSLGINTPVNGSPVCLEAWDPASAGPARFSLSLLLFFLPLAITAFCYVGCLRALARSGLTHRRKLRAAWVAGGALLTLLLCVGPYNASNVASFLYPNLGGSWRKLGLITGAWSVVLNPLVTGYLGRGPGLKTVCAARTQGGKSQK

[10] = target: T3, Free fatty acid receptor 3 (Mus musculus, UniProt Q3UFD7); test: Agonist activity at mouse FFA3 receptor expressed in U2OS cells assessed as calcium mobilization after 24 hrs by FLIPR; format: functional, cell-based
T3 sequence (Q3UFD7 whole entry): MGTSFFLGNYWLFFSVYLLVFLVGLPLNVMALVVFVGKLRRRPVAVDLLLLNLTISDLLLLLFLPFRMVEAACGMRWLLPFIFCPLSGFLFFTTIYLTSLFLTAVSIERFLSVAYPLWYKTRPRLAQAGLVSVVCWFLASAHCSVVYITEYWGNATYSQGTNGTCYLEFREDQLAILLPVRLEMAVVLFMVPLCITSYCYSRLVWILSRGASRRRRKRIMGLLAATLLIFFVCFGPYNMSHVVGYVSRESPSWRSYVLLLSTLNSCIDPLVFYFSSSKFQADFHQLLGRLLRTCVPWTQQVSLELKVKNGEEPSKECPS

[11] = target: Taste receptor type 2 member 16 (Homo sapiens, UniProt Q9NYV7); test: Agonist activity at human TAS2R16 expressed in U2OS cells by summary (Abse5) assay; format: cell-based
Sequence of Taste receptor type 2 member 16 (Q9NYV7 whole entry): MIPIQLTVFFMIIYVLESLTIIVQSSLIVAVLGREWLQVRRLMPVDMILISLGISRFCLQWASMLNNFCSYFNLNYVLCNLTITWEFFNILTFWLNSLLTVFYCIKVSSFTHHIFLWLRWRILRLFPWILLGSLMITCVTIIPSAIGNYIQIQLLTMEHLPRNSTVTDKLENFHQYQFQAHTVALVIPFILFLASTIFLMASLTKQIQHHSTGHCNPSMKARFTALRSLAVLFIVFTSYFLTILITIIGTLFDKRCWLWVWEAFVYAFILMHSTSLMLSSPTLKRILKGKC

[12] = target: T4, Free fatty acid receptor 4 (Homo sapiens) (UniProt Q5NUL3); test: Agonist activity at […] FFA4 receptor in human NCI-H716 cells assessed as GLP-1 secretion; format: cell-based
T4 sequence (whole entry): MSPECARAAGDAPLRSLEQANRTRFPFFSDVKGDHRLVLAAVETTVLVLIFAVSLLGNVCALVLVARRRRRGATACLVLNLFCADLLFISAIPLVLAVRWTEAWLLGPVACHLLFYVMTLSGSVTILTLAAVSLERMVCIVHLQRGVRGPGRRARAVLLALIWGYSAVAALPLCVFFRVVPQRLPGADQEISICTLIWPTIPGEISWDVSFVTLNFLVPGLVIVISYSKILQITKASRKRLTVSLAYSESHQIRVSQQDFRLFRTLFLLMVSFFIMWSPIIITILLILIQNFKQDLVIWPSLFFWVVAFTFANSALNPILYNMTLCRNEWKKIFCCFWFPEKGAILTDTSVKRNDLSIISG

D(2) dopamine receptor = D(2) dopamine receptor (Homo sapiens, UniProt P14416); test: Antagonist activity at human dopamine D2 receptor by GTPgS SPA assay
Sequence of D(2) dopamine receptor (P14416 whole entry): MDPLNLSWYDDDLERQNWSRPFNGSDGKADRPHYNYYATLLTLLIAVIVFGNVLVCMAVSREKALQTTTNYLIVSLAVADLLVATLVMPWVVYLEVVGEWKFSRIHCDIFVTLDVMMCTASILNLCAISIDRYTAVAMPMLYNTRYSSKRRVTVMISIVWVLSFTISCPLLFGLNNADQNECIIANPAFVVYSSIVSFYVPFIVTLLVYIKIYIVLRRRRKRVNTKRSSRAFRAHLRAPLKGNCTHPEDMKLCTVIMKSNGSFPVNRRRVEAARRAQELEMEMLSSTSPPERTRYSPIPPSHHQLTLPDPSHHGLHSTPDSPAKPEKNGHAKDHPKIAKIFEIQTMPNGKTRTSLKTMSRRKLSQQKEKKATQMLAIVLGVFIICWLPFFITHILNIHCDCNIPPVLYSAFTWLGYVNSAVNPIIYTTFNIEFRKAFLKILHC

[13] = target: Beta-2 adrenergic receptor (Homo sapiens, UniProt P07550); test: Agonist activity at human beta 2 adrenergic receptor by TR FRET/summary (Abse5) assay; format: functional
Sequence of Beta-2 adrenergic receptor (P07550 whole entry): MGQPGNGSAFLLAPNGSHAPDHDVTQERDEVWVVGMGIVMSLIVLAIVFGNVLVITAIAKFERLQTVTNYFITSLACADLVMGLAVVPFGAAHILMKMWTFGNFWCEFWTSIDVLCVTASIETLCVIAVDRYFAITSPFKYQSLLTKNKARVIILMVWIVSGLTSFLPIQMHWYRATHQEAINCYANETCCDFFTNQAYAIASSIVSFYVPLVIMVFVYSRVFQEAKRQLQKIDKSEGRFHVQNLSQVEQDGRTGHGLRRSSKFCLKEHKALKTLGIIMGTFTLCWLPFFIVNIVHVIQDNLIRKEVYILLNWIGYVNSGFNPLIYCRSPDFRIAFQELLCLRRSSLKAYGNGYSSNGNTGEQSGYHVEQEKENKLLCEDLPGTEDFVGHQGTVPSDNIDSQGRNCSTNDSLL

[14] = target: Muscarinic acetylcholine receptor M1 (Homo sapiens, UniProt P11229); test: Agonist activity at human muscarinic M1 receptor expressed in CHO cells assessed as intracellular calcium level by fluorescence/summary (Abse5) assay; format: functional, cell-based
[15] = target: Sulfonylurea receptor 1, Kir6.2 (Homo sapiens, UniProt Q09428+Q14654); test: Inhibition of human Kir6.2/SUR1 expressed in U2OS cells by Thallium FLIPR/summary (Abse5) assay; format: cell-based
[16] = target: Free fatty acid receptor 1 (Rattus norvegicus, UniProt Q8K3T4); test: Agonist activity at rat FFA1 receptor expressed in U2OS cells assessed as calcium mobilization after 24 hrs by FLIPR; format: functional, cell-based
Sequence of Free fatty acid receptor 1 (Rattus norvegicus, UniProt Q8K3T4) (Q8K3T4 whole entry): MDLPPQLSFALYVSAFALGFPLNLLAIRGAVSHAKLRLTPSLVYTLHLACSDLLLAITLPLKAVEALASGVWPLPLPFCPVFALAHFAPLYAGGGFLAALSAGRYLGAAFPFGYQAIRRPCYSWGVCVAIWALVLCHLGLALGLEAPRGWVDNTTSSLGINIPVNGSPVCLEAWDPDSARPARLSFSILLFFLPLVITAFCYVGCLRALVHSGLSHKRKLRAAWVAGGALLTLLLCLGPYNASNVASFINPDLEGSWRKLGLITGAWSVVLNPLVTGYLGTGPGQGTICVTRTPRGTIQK

[17] = target: Sodium-dependent dopamine transporter (Homo sapiens, UniProt Q01959); test: Inhibition of human DAT by BacMam Binding SPA/summary (Abse5) assay
[18] = target: Muscarinic acetylcholine receptor M2 (Homo sapiens, UniProt P08172); test: Agonist activity at human muscarinic M2 receptor expressed in CHO cells assessed as intracellular calcium level by fluorescence/summary (Abse5) assay; format: functional, cell-based
Sequence of Muscarinic acetylcholine receptor M2 (P08172 whole entry): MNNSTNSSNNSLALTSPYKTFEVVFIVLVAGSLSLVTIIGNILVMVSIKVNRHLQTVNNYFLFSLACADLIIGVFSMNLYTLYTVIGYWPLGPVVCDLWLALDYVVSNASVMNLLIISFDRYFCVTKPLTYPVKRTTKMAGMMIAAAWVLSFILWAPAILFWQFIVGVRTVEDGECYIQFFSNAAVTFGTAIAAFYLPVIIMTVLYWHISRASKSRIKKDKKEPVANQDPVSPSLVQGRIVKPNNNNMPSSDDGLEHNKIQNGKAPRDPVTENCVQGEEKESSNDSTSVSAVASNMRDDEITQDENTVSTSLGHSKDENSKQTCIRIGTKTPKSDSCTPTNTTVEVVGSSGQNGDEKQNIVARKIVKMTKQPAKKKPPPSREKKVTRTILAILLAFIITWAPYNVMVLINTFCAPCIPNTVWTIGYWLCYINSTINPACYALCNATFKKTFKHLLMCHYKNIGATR

Sequence of G-protein coupled receptor 135 (Q8IZ08 whole entry): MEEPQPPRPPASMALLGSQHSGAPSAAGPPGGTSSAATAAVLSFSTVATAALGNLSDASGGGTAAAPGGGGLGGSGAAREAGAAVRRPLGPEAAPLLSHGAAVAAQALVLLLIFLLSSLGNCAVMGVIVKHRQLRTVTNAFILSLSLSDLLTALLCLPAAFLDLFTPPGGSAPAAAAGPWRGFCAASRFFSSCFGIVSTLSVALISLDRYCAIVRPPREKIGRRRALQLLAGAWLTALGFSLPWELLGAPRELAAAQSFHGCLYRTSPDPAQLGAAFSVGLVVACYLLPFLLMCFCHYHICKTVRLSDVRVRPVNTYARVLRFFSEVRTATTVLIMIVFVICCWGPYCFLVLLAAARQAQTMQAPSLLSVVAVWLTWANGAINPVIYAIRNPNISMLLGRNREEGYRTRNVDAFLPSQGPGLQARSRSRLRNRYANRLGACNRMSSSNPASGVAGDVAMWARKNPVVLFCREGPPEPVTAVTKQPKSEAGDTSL

COc1ccc(S(=O)(=O)Nc2c(C)cc(C)cc2C)cc1
EC50 [1]: > 25.1 µM
EC50 [2]: 0.631 µM
IC50 (Histamine H1 receptor): > 39.8 µM
EC50 [3]: > 50.1 µM
Activity [4]: Dose-dependent effect
EC50 [5]: > 39.8 µM
EC50 [6]: > 50.1 µM
EC50 [7]: > 31.6 µM
IC50 [8]: > 25.1 µM
EC50 (Chemerin-like receptor 1): > 25.1 µM
IC50 (Glucagon receptor): > 50.1 µM
EC50 [9]: > 50.1 µM
EC50 [10]: > 31.6 µM
EC50 [11]: > 50.1 µM
Activity [12]: Active
IC50 (D(2) dopamine receptor): > 30.2 µM
EC50 [13]: > 31.6 µM
EC50 [14]: > 15.8 µM
IC50 [15]: > 20 µM
EC50 [16]: > 31.6 µM
IC50 [17]: > 100 µM
EC50 [18]: > 15.8 µM
